This is a sample that favours compounds with a hit; in the whole collection about 1.8% have one here.
SKN-1 inh – inhibitors of C. elegans SKN-1 | C. elegans VP596 Pgst-4::GFP/RFP ratio, acrylamide-induced, 24 h | inhibition, % at 21.8 µM | 360,000 tested, 0.49% active | AID 624304;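 active = interference check ratio from 0.5 to 1.5 plus GFP to RFP signal ratio inhibition reaching or exceeding a fixed threshold, cut at about 30% in these data, passing the limit was not always enough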
beta cell repl – inducers of beta-cell replication in MIN6 cells. proliferation, % at 10 µM. MIN6 cells proliferation, ATPlite luminescence, 48 h; cells starved in 0.2% serum; 100% = growth in 10% serum. 330,000 tested, 0.29% active. AID 2380;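 active = compounds whose signal lies at least 3.5 SD above the mean of all wells on their plate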
DAGLB inh – diacylglycerol lipase beta (human) inhibition; HEK293T DAGLB membrane lysate, EnzChek fluorogenic substrate; 340,000 tested, 0.059% active; Q8NCG7; inhibition, % at 5.17 µM; AID 504411; in the data active = inhibition above about 34%
MT1-MMP act inh – inhibitors of human MT1-MMP activation | HT1080 RFP-PRO-GFP cells, GFP/RFP ratio fluorescence, overnight; percent of plate control window, DMSO zero | GFP/RFP ratio change, % at 20 µM | 360,000 tested, 0.061% active | AID 651647;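 active = GFP/RFP ratio change of at least 30% with cell ATP level not reduced by more than half and red fluorescence within 50% of control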
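Assay system: HT1080 RFP-PRO-GFP cells | Dosing: 20 µM single dose, 1% DMSO | Incubation: Cells overnight before dosing, compound overnight, 37 °C, 5% CO2 | Evaluation: GFP/RFP fluorescence ratio | Control set: DMSO-only wells and HT1080 RFP-L50D-GFP cell wells as references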
MsrA inh – bovine MsrA inhibition | purified bovine MsrA, absorbance read-out | 360,000 tested, 0.75% active | AID 651718 | inhibition, % at 15.5 µM; in the data active = inhibition above about 4.5%
MsrA act – activators of bovine methionine sulfoxide reductase A; AID 602163; 360,000 tested, 0.3% active; purified bovine MsrA, absorbance read-out; activation, % at 10.6 µM; in the data active = activation above about 7.5%
MsrA act confirm – bovine methionine sulfoxide reductase A activation confirmed; 1,000 tested, 12% active; activation, % at 10.6 µM; shares compounds with MsrA act; purified bovine MsrA, absorbance read-out; in the data active = activation above about 4%;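 note: enzyme coupled to thioredoxin and thioredoxin reductase with NADPH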
Large screens that a line does not name were inactive (follow-up assays come after a bar, where shown).

Nc1ncnc2c1ncn2[C@@H]1O[C@H](C(=O)N[C@@H](CCc2ccccc2)C(=O)N2CCN(C(=O)C(F)(F)F)CC2)[C@@H](O)[C@H]1O	none (no result: SKN-1 inh, beta cell repl, DAGLB inh, MT1-MMP act inh, MsrA act)
CCCCc1c(-c2ccccc2OC)ncn1Cc1ccc(OC)c(Cl)c1	none (no result: SKN-1 inh, beta cell repl, DAGLB inh, MT1-MMP act inh, MsrA act)
C=CCn1c(SCC(=O)Nc2ccc(OC)cc2)nc2c([nH]c3ccccc32)c1=O	none
CCc1c(-c2ccc(OC)cc2)ncn1CCc1ccccc1OC	none (no result: SKN-1 inh, beta cell repl, DAGLB inh, MT1-MMP act inh, MsrA act)
Cc1ccc(-c2ccnc(=S)[nH]2)cc1	MsrA act 9.4 | MsrA act confirm 6.2
O=C(c1ccc([N+](=O)[O-])o1)N1CCc2ccccc2C1	none
O=C(CN1CCOCC1)Nc1ccc([N+](=O)[O-])cc1Br	none
FC(F)(F)c1ccccc1/C=N/n1c(C2CCCCC2)n[nH]c1=S	none
O=C(C1CCN(S(=O)(=O)c2ccccc2F)CC1)N1CCc2ccccc21	MsrA act 8.8 | MsrA act confirm inactive
Cc1ccc(C(=O)Nc2nccc(C)n2)cc1	MsrA act 8.7 | MsrA act confirm inactive
COc1ccc(CN(Cc2cccnc2)S(=O)(=O)c2ccc(-n3cnnn3)c(OC)c2)cc1	MsrA act 8.1 | MsrA act confirm inactive
CC(C)(C)NC(=O)Cn1nc(C(F)(F)F)c2c1CCCC2	none
CCNC(=O)C1(C)CCCN1C(=O)c1ccc(-c2ccccc2)cc1 (stereo not drawn)	none (no result: beta cell repl, DAGLB inh)
CC(=O)CSc1ccc(-c2nc3ccccc3[nH]2)cn1	none
CCc1nnc(NC(=O)CSc2nc(C)c3c(c2C#N)CCCC3)s1	MsrA act 15 (no result: MsrA inh) | MsrA act confirm inactive
COc1ccccc1NC(=O)NNC(=O)c1ccc2c(c1)NC(=O)C(C)(C)O2	none (no result: MT1-MMP act inh)
CC(C)CCN1CC(C(=O)NC(C)C)CC1=O (stereo not drawn)	MsrA act 11 | MsrA act confirm inactive
CC(C)(C)OC(=O)N1CCC2CCN(S(=O)(=O)c3ccccc3)CC21 (stereo not drawn)	none (no result: SKN-1 inh, beta cell repl, DAGLB inh, MT1-MMP act inh, MsrA act)
CC(C)C[C@H]1CN([C@@H](Cc2ccccc2)CN2CCC[C@H]2CN2C(=O)C(=O)NC[C@@H]2Cc2ccccc2)C(=O)C(=O)N1CC1CCCCCC1	none (no result: SKN-1 inh, beta cell repl, DAGLB inh, MT1-MMP act inh, MsrA act)
CCC(C)NC(=O)CSc1ccc(Cl)cc1 (stereo not drawn)	none
Nc1ncnc2c1ncn2[C@@H]1O[C@H](CN2CCCS2(=O)=O)[C@@H](O)[C@H]1O	none
COc1ccc(-c2cc(=O)oc(-c3cccc(C)c3)n2)cc1	MsrA act 11.9 | MsrA act confirm inactive
O=C(C(=O)N1CCC(CNS(=O)(=O)c2cccc3ccccc23)CC1)c1cccs1	none (no result: SKN-1 inh, beta cell repl, DAGLB inh, MT1-MMP act inh, MsrA act)
Cc1c(NC(=S)N/N=C/c2cc([N+](=O)[O-])ccc2O)c(=O)n(-c2ccccc2)n1C	none
CN1/C(=C\C(=S)Nc2ccccc2)C(C)(C)c2ccccc21	MsrA act 9.0 | MsrA act confirm inactive
C=C(C(=O)c1ccccc1)C(C)CC(=O)c1ccccc1 (stereo not drawn)	MsrA act 8.5 | MsrA act confirm inactive
CCOc1ccc2nc(NC(=S)N(C)C)sc2c1	MsrA act 8.1 | MsrA act confirm inactive
O=C(COc1ccccc1F)Nc1nnc(C2CCCC2)s1	none
COc1cc([N+](=O)[O-])c(OC)cc1Nc1ccccc1C(=O)O	none (no result: SKN-1 inh, beta cell repl, DAGLB inh, MT1-MMP act inh, MsrA act)
COc1ccc2oc(=O)c(C(=O)NCCc3ccc(OC)c(OC)c3)cc2c1	MsrA act 7.7 | MsrA act confirm inactive
CCN(CC)C1=N/C(=C\c2ccc(OC)cc2)C(=O)N1c1ccccc1	MsrA act 20 | MsrA act confirm inactive
CCc1nc2ccc(C(=O)Nc3ccc(NC(C)=O)cc3)cn2c1N(C)CCC(C)C	MsrA act 8.8 (no result: beta cell repl, DAGLB inh) | MsrA act confirm inactive
C=CCn1c(N)c(C(=O)NCc2cccnc2)sc1=S	MsrA act 8.8 | MsrA act confirm inactive
CCCCC(=O)NNC(=S)NC(=O)c1ccc([N+](=O)[O-])cc1	MsrA act 7.8 | MsrA act confirm 4.5
Fc1ccc(-c2csc(=S)[nH]2)cc1	MsrA act 8.0 | MsrA act confirm inactive
O=C(NC1CC1)c1ccc(NS(=O)(=O)c2ccc(F)cc2)cc1	MsrA act 10.6 | MsrA act confirm inactive
COC(=O)c1ccc(/C=C2/SC(=S)N(CCC(=O)NCCCN3CCOCC3)C2=O)cc1	MsrA act 8.1 | MsrA act confirm inactive
CCOC(=O)Nc1ccc2c(c1)N(C(=O)CN(CC)CC)c1ccccc1C=C2	MsrA act 7.9 | MsrA act confirm inactive
O=C(NCc1ccc(F)cc1)c1cc2ccccc2o1	MsrA act 9.6 | MsrA act confirm inactive

Source: PubChem BioAssay (several laboratories)
